Activity calls are given as the source filed them.
Legend:
[1] = tested on: MDA-MB-231; assay: Inhibition of cellular respiration in human MDA-MB-231 cells assessed as rate of oxygen consumption; type: functional, cell-based
How it was run: (§1)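 Whole-cell oxygen consumption measured with a Clarke-type oxygen electrode during a concentration-response series. Cells in serum-free DMEM/F12 medium at 30 °C.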

[2] = tested on: T47D; assay: Inhibition of cellular respiration in human T47D cells assessed as rate of oxygen consumption at 0.001 to 0.1 uM; type: functional, cell-based; how it was run: as §1
[3] = tested on: MDA-MB-231; assay: Reduction in ATP level in human MDA-MB-231 cells after 72 hrs by HPLC-UV analysis; type: functional, cell-based
How it was run: (§2)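 5 × 10^5 cells per well seeded in DMEM/F12 with 10% FBS. After 24 h, half the medium replaced with serum-free DMEM/F12 containing compound. After exposure, cells washed in cold DPBS and extracted with cold 0.4 M perchloric acid, then neutralized with K2CO3. ATP quantified by reversed-phase C18 HPLC-UV using 50 mM potassium phosphate pH 6.0/MeOH at 0.7 mL/min.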

[4] = tested on: T47D; assay: Reduction in ATP level in human T47D cells after 72 hrs by HPLC-UV analysis; type: functional, cell-based; how it was run: as §2
[5] = tested on: T47D; assay: Reduction in ATP level in human T47D cells after 48 hrs by HPLC-UV analysis; type: functional, cell-based; how it was run: as §2
[6] = tested on: T47D; assay: Reduction in ATP level in human T47D cells at 0.01 to 0.1 uM after 72 hrs by HPLC-UV analysis; type: functional, cell-based; how it was run: as §2
[7] = tested on: T47D; assay: Antiproliferative activity against human T47D cells assessed as cell viability at 0.01 to 0.1 uM after 72 hrs by SRB assay; type: functional
How it was run: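 T47D cells grown in DMEM/F12 with 10% FBS and penicillin/streptomycin, then exposed for 72 h in a parallel 96-well viability study. Cells fixed in the wells with no aspiration or wash, stained by sulforhodamine B, and read by OD. % inhibition = [1 − (OD treated/OD medium control)] × 100.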

[8] = molecular target: Serine/threonine-protein kinase mTOR (Homo sapiens) (UniProt P42345); assay: Inhibition of mTOR-mediated 4E-BP1 phosphorylation on Thr 37/46 in human T47D cells at 0.1 to 1 uM after 30 mins by Western blotting; type: cell-based
How it was run: (§3)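 0.8 × 10^6 cells per well exposed for 30 min at 37 °C, 5% CO2, in DMEM/F12 with 5% FBS. Cells washed with cold DPBS and lysed in modified RIPA (pH 7.6) with protease and phosphatase inhibitors. 40 µg protein run on 4–20% SDS-PAGE and blotted. Phospho-site-specific primary antibodies at 1:1,000, HRP anti-rabbit IgG, chemiluminescence on film.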

[9] = molecular target: Serine/threonine-protein kinase mTOR (Homo sapiens) (UniProt P42345); assay: Inhibition of mTORC1-mediated rpS6 phosphorylation on Ser 235/236 in human T47D cells at 0.1 to 1 uM after 30 mins by Western blotting; type: cell-based; how it was run: as §3
[10] = molecular target: Serine/threonine-protein kinase mTOR (Homo sapiens) (UniProt P42345); assay: Inhibition of mTORC1-mediated eIF4E phosphorylation on Ser 209 in human T47D cells at 0.1 to 1 uM after 30 mins by Western blotting; type: cell-based; how it was run: as §3
[11] = molecular target: Serine/threonine-protein kinase mTOR (Homo sapiens) (UniProt P42345); assay: Inhibition of mTOR in human T47D cells assessed as eIF2alpha hyperphosphorylation on Ser 51 at 0.1 to 1 uM after 30 mins by Western blotting; type: cell-based; how it was run: as §3
[12] = molecular target: Serine/threonine-protein kinase mTOR (Homo sapiens) (UniProt P42345); assay: Inhibition of mTOR in human T47D cells assessed as eEF2 hyperphosphorylation on Ser 56 at 0.1 to 1 uM after 30 mins by Western blotting; type: cell-based; how it was run: as §3
[13] = molecular target: Serine/threonine-protein kinase mTOR (Homo sapiens) (UniProt P42345); assay: Inhibition of mTOR-mediated 4E-BP1 phosphorylation on Thr 37/46 in human MDA-MB-231 cells at 0.1 to 1 uM after 30 mins by Western blotting; type: cell-based; how it was run: as §3
[14] = molecular target: Serine/threonine-protein kinase mTOR (Homo sapiens) (UniProt P42345); assay: Inhibition of mTOR-mediated rpS6 phosphorylation on Ser 235/236 in human MDA-MB-231 cells at 0.1 to 1 uM after 30 mins by Western blotting; type: cell-based; how it was run: as §3
[15] = molecular target: Serine/threonine-protein kinase mTOR (Homo sapiens) (UniProt P42345); assay: Inhibition of mTOR-mediated eIF4E phosphorylation on Ser 209 in human MDA-MB-231 cells at 0.1 to 1 uM after 30 mins by Western blotting; type: cell-based; how it was run: as §3
[16] = molecular target: Serine/threonine-protein kinase mTOR (Homo sapiens) (UniProt P42345); assay: Inhibition of mTOR in human MDA-MB-231 cells assessed as eIF2alpha hyperphosphorylation on Ser 51 at 0.1 to 1 uM after 30 mins by Western blotting; type: cell-based; how it was run: as §3
[17] = molecular target: Serine/threonine-protein kinase mTOR (Homo sapiens) (UniProt P42345); assay: Inhibition of mTOR in human MDA-MB-231 cells assessed as eEF2 hyperphosphorylation on Ser 56 at 0.1 to 1 uM after 30 mins by Western blotting; type: cell-based; how it was run: as §3
[18] = tested on: MDA-MB-231; assay: Reduction in ATP level in human MDA-MB-231 cells at 0.01 to 0.1 uM after 48 hrs by HPLC-UV analysis; type: functional, cell-based; how it was run: as §2
[19] = molecular target: T1, Hypoxia inducible factors; HIF-1-alpha, HIF-2-alpha (Homo sapiens, UniProt Q16665+Q99814); assay: Inhibition of hypoxia-induced HIF1 activation in human T47D cells after 16 hrs by HRE3-TK-luciferase reporter gene assay; type: cell-based
How it was run: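 T47D cells carrying the pHRE3-TK-Luc reporter, grown in DMEM/F12 with 10% FBS; HIF-1 induced by hypoxia (1% O2). Activity reported as % inhibition of the induced control, calculated as [1 − (treated/control)] × 100.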

[20] = molecular target: T1, Hypoxia inducible factors; HIF-1-alpha, HIF-2-alpha; assay: Inhibition of 1, 10-phenanthroline-induced HIF1 activation in human T47D cells after 16 hrs by HRE3-TK-luciferase reporter gene assay; type: cell-based
[21] = tested on: T47D; assay: Ratio of IC50 for 1, 10-phenanthroline-induced HIF1 activation in human T47D cells to IC50 for hypoxia-induced HIF1 activation in human T47D cells; type: cell-based
[22] = molecular target: T1, Hypoxia inducible factors; HIF-1-alpha, HIF-2-alpha; assay: Inhibition of HIF1-mediated induction of Glut-1 mRNA expression in hypoxia-stimulated human T47D cells at 0.3 to 3 uM after 16 hrs by RT-PCR analysis; type: cell-based
[23] = molecular target: T1, Hypoxia inducible factors; HIF-1-alpha, HIF-2-alpha; assay: Inhibition of HIF1-mediated induction of VEGF mRNA expression in hypoxia-stimulated human T47D cells at 0.3 to 3 uM after 16 hrs by RT-PCR analysis; type: cell-based
[24] = molecular target: T1, Hypoxia inducible factors; HIF-1-alpha, HIF-2-alpha; assay: Inhibition of HIF1-mediated induction of cellular VEGF protein in hypoxia-stimulated human T47D cells at 0.3 uM after 16 hrs by ELISA; type: cell-based
[25] = molecular target: T1, Hypoxia inducible factors; HIF-1-alpha, HIF-2-alpha; assay: Inhibition of HIF1-mediated induction of secreted VEGF protein in hypoxia-stimulated human T47D cells at 0.3 uM after 16 hrs by ELISA; type: cell-based
[26] = molecular target: T1, Hypoxia inducible factors; HIF-1-alpha, HIF-2-alpha; assay: Inhibition of HIF1-mediated induction of cellular VEGF protein in hypoxia-stimulated human T47D cells at 3 uM after 16 hrs by ELISA; type: cell-based
[27] = molecular target: T1, Hypoxia inducible factors; HIF-1-alpha, HIF-2-alpha; assay: Inhibition of HIF1-mediated induction of secreted VEGF protein in hypoxia-stimulated human T47D cells at 3 uM after 16 hrs by ELISA; type: cell-based
[28] = molecular target: T1, Hypoxia inducible factors; HIF-1-alpha, HIF-2-alpha; assay: Inhibition of HIF1-mediated induction of Glut-1 mRNA expression in human T47D cells at 3 uM after 16 hrs by RT-PCR analysis under normoxic condition; type: cell-based
[29] = molecular target: T1, Hypoxia inducible factors; HIF-1-alpha, HIF-2-alpha; assay: Inhibition of HIF1-mediated induction of VEGF mRNA expression in human T47D cells at 3 uM after 16 hrs by RT-PCR analysis under normoxic condition; type: cell-based
[30] = molecular target: T1, Hypoxia inducible factors; HIF-1-alpha, HIF-2-alpha; assay: Inhibition of HIF1-mediated induction of cellular VEGF protein in human T47D cells at 3 uM after 16 hrs by ELISA under normoxic condition; type: cell-based
[31] = molecular target: T1, Hypoxia inducible factors; HIF-1-alpha, HIF-2-alpha; assay: Inhibition of HIF1-mediated induction of secreted VEGF protein in human T47D cells at 3 uM after 16 hrs by ELISA under normoxic condition; type: cell-based
[32] = tested on: T47D; assay: Inhibition of HIF1alpha protein accumulation under hypoxic condition in human T47D cells at 3 uM after 4 hrs by Western blot analysis; type: functional, cell-based
[33] = tested on: T47D; assay: Inhibition of 1, 10-phenanthroline-induced HIF1alpha protein accumulation in human T47D cells at 3 uM after 4 hrs by Western blot analysis; type: functional, cell-based
[34] = tested on: T47D; assay: Inhibition of HIF1beta protein accumulation under hypoxic condition in human T47D cells at 3 uM after 4 hrs by Western blot analysis; type: functional, cell-based
[35] = tested on: T47D; assay: Inhibition of 1, 10-phenanthroline-induced HIF1beta protein accumulation in human T47D cells at 3 uM after 4 hrs by Western blot analysis; type: functional, cell-based
[36] = tested on: T47D; assay: Inhibition of cellular respiration in human T47D cell at 0.03 to 1 uM by oxygen consumption assay; type: functional, cell-based
How it was run: (§4)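 Oxygen consumption of intact T47D cells measured with a Clark-type electrode, in serum-free DMEM/F12 at 30 °C.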

[37] = tested on: T47D; assay: Inhibition of cellular respiration in human T47D cells at 1 uM by oxygen consumption assay; type: functional; how it was run: as §4
[38] = tested on: T47D; assay: Antiproliferative activity against human T47D cells assessed as cell viability by SRB assay; type: functional, cell-based
How it was run: (§5)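 Cells grown in DMEM/F12 with 10% FBS, penicillin and streptomycin; 96-well viability assay, 2-day or 6-day exposure, with medium (5% FBS) and compound renewed after 3 days in the 6-day study. Read by optical density; % inhibition = [1 − (ODtreated/ODcontrol)] × 100 versus medium control.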

[39] = tested on: MDA-MB-231; assay: Antiproliferative activity against human MDA-MB-231 cells assessed as cell viability by SRB assay; type: functional, cell-based; how it was run: as §5
[40] = tested on: PC-3; assay: Antiproliferative activity against human PC3 cells assessed as cell viability by SRB assay; type: functional, cell-based; how it was run: as §5

C=C(C)[C@H]1Cc2c(ccc3c2O[C@@H]2COc4cc(OC)c(OC)cc4[C@@H]2C3=O)O1 [ROTENONE]
inactive: inhibition [8] | inhibition [9] | inhibition [10] | inhibition [13] | inhibition [14] | inhibition [15]
50%: Activity [7]
active: inhibition [1] Dose-dependent effect | inhibition [2] | Activity [3] Dose-dependent effect | Activity [4] Dose-dependent effect | Activity [5] | Activity [6] | inhibition [11] | Activity [12] | Activity [16] | Activity [17] | Activity [18]

CC(C)=CC(=O)O[C@@H]1CC[C@]2(C)[C@H]3CC[C@]45C[C@]4(CC[C@@H]5[C@@H]4C[C@H]([C@@H]5OC5(C)C)OC4O)[C@]3(C)[C@H](O)C[C@H]2C1(C)C (stereo not given in full) [SKIMMIAREPIN C]
inactive: inhibition [28] | inhibition [29] | inhibition [30] | inhibition [31] | inhibition [33] | inhibition [34] | inhibition [35] | Activity [39]
80: Ratio IC50 [21]
5600 nM: IC50 [20]
68 nM: IC50 [19]
75%: inhibition at 1 µM [37]
active: inhibition [22] | inhibition [23] | inhibition [24] | inhibition [25] | inhibition [26] | inhibition [27] | inhibition [32] | inhibition [36] Dose-dependent effect | Activity [38] | Activity [40]

— ChEMBL document CHEMBL1909531, “Mitochondrial respiration inhibitors suppress protein translation and hypoxic signaling via the hyperphosphorylation and inactivation of translation initiation factor eIF2α and elongation factor eEF2” (J Nat Prod, 2011)
